Series [1] concerns HepG2. As to the kind of experiment: Cell cycle arrest in human HepG2 cells assessed as accumulation at G1 phase at 0.6 uM after 72 hrs by propidium iodide staining-based flow cytometric analysis (reference value: 34%). In kind it is functional. In outline:
(§1)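 Concentrations used were 0, 0.3, 0.6 and 1.2 μM in HepG2 and 0, 0.16, 0.31 and 1.25 μM in PC-3, with untreated cells as control, for 72 h. Cells were trypsinized, washed in PBS, fixed in cold ethanol at 4 °C overnight, then incubated 30 min in PBS containing RNase A and propidium iodide. DNA content was read by flow cytometry to give phase distribution.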

For series [2], the system named is HepG2. As to the kind of experiment: Cell cycle arrest in human HepG2 cells assessed as accumulation at G2/M phase at 0.6 uM after 72 hrs by propidium iodide staining-based flow cytometric analysis (reference value: 21.4%). In kind it is functional. In outline:
as §1

The subject of series [3] is HepG2. The series can be described thus: Cell cycle arrest in human HepG2 cells assessed as accumulation at G2/M phase at 1.2 uM after 72 hrs by propidium iodide staining-based flow cytometric analysis (reference value: 21.4%). It is filed as functional. In outline: as §1
In series [4] the test system is HepG2. As to the kind of experiment: Induction of apoptosis in human HepG2 cells assessed as chromatin condensation at 0.3 to 0.6 uM after 48 hrs by Hoechst 33258 staining-based fluorescent microscopic analysis. It is filed as functional, cell-based. An outline of the steps:
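HepG2 cells grown on coverslips were treated for 48 h at 0.3, 0.6 or 1.2 μM, then fixed in 4% paraformaldehyde for 10 min. After PBS washes, cells were stained with Hoechst 33258 for 5 min and washed again. Nuclear morphology was examined by fluorescence imaging at 350 nm excitation and 460 nm emission.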

Series [5] deals with HepG2. The series can be described thus: Induction of apoptosis in human HepG2 cells assessed as reduction in adherent cells at 0.3 to 0.6 uM after 48 hrs by Hoechst 33258 staining-based fluorescent microscopic analysis. In kind it is functional, cell-based. In outline:
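HepG2 cells on sterile cover slips in 6-well plates exposed to 0, 0.3, 0.6 or 1.2 μM, or vehicle, for 48 h. Fixed in 4% paraformaldehyde for 10 min, PBS-washed, stained with Hoechst 33258 for 5 min. Nuclear morphology and adherent cell number viewed at 350 nm excitation / 460 nm emission. Non-treated cells served as control.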

In series [6] the test system is HepG2. As to the kind of experiment: Induction of apoptosis in human HepG2 cells assessed as necrotic cells at 0.3 uM after 72 hrs by Annexin V-APC/7-AAD or propidium iodide staining-based flow cytometric analysis (reference value: 1.87%). In kind it is functional.
In series [7] the test system is HepG2. As to the kind of experiment: Induction of apoptosis in human HepG2 cells assessed as early apoptotic cells at 1.2 uM after 72 hrs by Annexin V-APC/7-AAD or propidium iodide staining-based flow cytometric analysis (reference value: 1.87%). In kind it is functional.
Series [8] deals with L02. The series can be described thus: Induction of apoptosis in human LO2 cells assessed as necrotic cells at 50 uM after 72 hrs by Annexin V-FITC/7-AAD or propidium iodide staining-based flow cytometric analysis (reference value: 1.99%). In kind it is cell-based. The conditions noted are these: l02, 72 h.
A short description of series [9]: Induction of apoptosis in human LO2 cells assessed as viable cells at 1.2 uM after 72 hrs by Annexin V-FITC/7-AAD or propidium iodide staining-based flow cytometric analysis (reference value: 94.26%). It is filed as cell-based, L02. The conditions noted are these: read-out: Activity.
Series [10] concerns L02. As to the kind of experiment: Induction of apoptosis in human LO2 cells assessed as late apoptotic cells at 1.2 uM after 72 hrs by Annexin V-FITC/7-AAD or propidium iodide staining-based flow cytometric analysis (reference value: 0.11%). In kind it is cell-based. The following applies: l02, 72 h.
For series [11], the system named is L02. As to the kind of experiment: Induction of apoptosis in human LO2 cells assessed as necrotic cells at 1.2 uM after 72 hrs by Annexin V-FITC/7-AAD or propidium iodide staining-based flow cytometric analysis (reference value: 1.99%). The conditions noted are these: l02, 72 h. In kind it is cell-based.
Series [12] relates to HepG2. The series can be described thus: Induction of apoptosis in human HepG2 cells assessed as reduction in mitochondrial membrane potential at 0.3 uM after 48 hrs by JC-1 staining-based flow cytometric analysis (reference value: 1.6%). It is filed as functional. More on the design: scale not given: the % may be the effect or the level left. An outline of the steps: (§2)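 HepG2 cells cultured overnight, then incubated in triplicate with 0, 0.3, 0.6 or 1.2 μM, or vehicle, for 48 h. Stained with the cationic dye JC-1. Flow cytometry gave the percentage of cells with healthy versus collapsed mitochondrial membrane potential.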

The test system of series [13] is HepG2. As to the kind of experiment: Induction of apoptosis in human HepG2 cells assessed as reduction in mitochondrial membrane potential at 1.2 uM after 48 hrs by JC-1 staining-based flow cytometric analysis (reference value: 1.6%). It is filed as functional. The arrangement: scale not given: the % may be the effect or the level left. In outline:
as §2

In series [14] the test system is HepG2. The series can be described thus: Induction of apoptosis in human HepG2 cells assessed as reduction in Hsp27 expression levels at 2 uM after 24 hrs by membrane-based sandwich immunoassay. In kind it is functional, cell-based. An outline of the steps:
(§3)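 HepG2 cells treated at 2 μM for 24 h; protein extracts prepared per the kit protocol. Relative levels of 35 apoptosis-related proteins measured with a human apoptosis antibody array.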

The subject of series [15] is HepG2. The series can be described thus: Induction of apoptosis in human HepG2 cells assessed as reduction in HO-2 expression levels at 2 uM after 24 hrs by membrane-based sandwich immunoassay. In kind it is functional, cell-based. In outline:
as §3

The subject of series [16] is PC-3. The series can be described thus: Cell cycle arrest in human PC3 cells assessed as accumulation at G1 phase at 0.31 uM after 72 hrs by propidium iodide staining-based flow cytometric analysis (reference value: 53.36%). It is filed as functional. In outline:
as §1

Series [17] has as its system PC-3. As to the kind of experiment: Induction of apoptosis in human PC3 cells assessed as viable cells at 0.16 uM after 72 hrs by Annexin V-APC/7-AAD or propidium iodide staining-based flow cytometric analysis (reference value: 88.74%). It is filed as functional. The conditions noted are these: PC-3, 72 h, read-out: Activity.
The test system of series [18] is PC-3. The series can be described thus: Induction of apoptosis in human PC3 cells assessed as necrotic cells at 0.31 uM after 72 hrs by Annexin V-APC/7-AAD or propidium iodide staining-based flow cytometric analysis (reference value: 2.43%). In kind it is functional.
In series [19] the test system is PC-3. As to the kind of experiment: Induction of apoptosis in human PC3 cells assessed as viable cells at 1.25 uM after 72 hrs by Annexin V-APC/7-AAD or propidium iodide staining-based flow cytometric analysis (reference value: 88.74%). The conditions noted are these: PC-3, 72 h, read-out: Activity. In kind it is functional.
The test system of series [20] is PC-3. The series can be described thus: Induction of apoptosis in human PC3 cells assessed as early apoptotic cells at 1.25 uM after 72 hrs by Annexin V-APC/7-AAD or propidium iodide staining-based flow cytometric analysis (reference value: 4.09%). It is filed as functional.
Series [21] deals with L02. As to the kind of experiment: Induction of apoptosis in human LO2 cells assessed as early apoptotic cells at 1.25 uM after 72 hrs by Annexin V-FITC/7-AAD or propidium iodide staining-based flow cytometric analysis (reference value: 3.65%). It is filed as cell-based. The conditions noted are these: l02, 72 h.
Series [22] relates to L02. As to the kind of experiment: Induction of apoptosis in human LO2 cells assessed as late apoptotic cells at 1.25 uM after 72 hrs by Annexin V-FITC/7-AAD or propidium iodide staining-based flow cytometric analysis (reference value: 0.11%). It is filed as cell-based. The conditions noted are these: l02, 72 h.
Series [23] has as its system L02. As to the kind of experiment: Induction of apoptosis in human LO2 cells assessed as necrotic cells at 1.25 uM after 72 hrs by Annexin V-FITC/7-AAD or propidium iodide staining-based flow cytometric analysis (reference value: 1.99%). In kind it is cell-based. The conditions noted are these: l02, 72 h.
The subject of series [24] is PC-3. As to the kind of experiment: Induction of apoptosis in human PC3 cells assessed as reduction in mitochondrial membrane potential at 0.16 uM after 48 hrs by JC-1 staining-based flow cytometric analysis (reference value: 1.86%). It is filed as functional. More on the design: scale not given: the % may be the effect or the level left. An outline of the steps: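 After overnight culture, PC-3 cells were treated in triplicate with 0, 0.16, 0.31 or 1.25 μM, or vehicle, for 48 h. They were then loaded with JC-1, and the proportion with depolarized mitochondrial membrane potential was counted by flow cytometry.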

SMILES strings stand for the structures. The source made the active and inactive calls. The rule behind the calls is not given here.

As for `O=C(NCCCOc1no[n+]([O-])c1S(=O)(=O)c1ccccc1)[C@H]1O[C@@H](Oc2cc3oc(-c4ccc(OCc5ccccc5)cc4)cc(=O)c3c(O)c2OCc2ccccc2)[C@H](O)[C@@H](O)[C@@H]1O`, the Activity worked out at 32.02% in the series on HepG2 [1]; 17.54% in the series with HepG2 [2]; 3.24% in the series with HepG2 [3]; 3.85% with HepG2 [6]; 13.46% in the series on HepG2 [7]; 2.27% with L02 [8]. Further, the Activity with L02 [10] was 2.76%; in the series with L02 [11], 1.53%; in the series on HepG2 [12] it was 15.14%; with HepG2 [13], 58.47%. Besides, the outcome with HepG2 [4], in the series with HepG2 [5], in the series on HepG2 [14] and with HepG2 [15] was Active. In addition, the viability at 72 h, 1.2 µM in [9] came to 81.5%.

As to `COc1ccc(-c2cc(=O)c3c(O)c(OC)c(O[C@@H]4O[C@H](C(=O)NCCOc5no[n+]([O-])c5S(=O)(=O)c5ccccc5)[C@@H](O)[C@H](O)[C@H]4O)cc3o2)cc1`, the Activity in the series with PC-3 [16] was 43.22%; with PC-3 [18], 2.76%; with PC-3 [20], 14.91%; in the series with L02 [21], 17.35%; with L02 [22], 2.95%; in the series with L02 [23], 1.32%. Also, in the series on PC-3 [24], the Activity is 17.9%. In the series on PC-3 [17], the viability at 0.16 µM was 79.1%. In the series with PC-3 [19], the viability at 1.25 µM turned out to be 36.3%.

The values above are taken from ChEMBL document CHEMBL4052629, “Scutellarin derivatives as apoptosis inducers: Design, synthesis and biological evaluation” (Eur J Med Chem, 2017).
